Measured values published in ChEMBL document CHEMBL1121797, “Studies on chiral interactions of 1-(2,5-dimethoxy-4-methylphenyl)-2-aminopropane and the corresponding N-hydroxy metabolites with cytochrome P-450” (J Med Chem, 1981).

What was measured:
[1] = Initial rates of formation of metabolic intermediate Cytochrome P-450 at compound concentration of 30 uM; assay type: ADME
Procedure, shortened: (§1)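 Rabbit liver microsomes at 2 mg protein/mL with 0.1 mM EDTA, 37 °C, substrate 30 μM. Complex formation started with 0.4 mM NADPH and followed by dual-wavelength absorbance, 457 vs 500 nm. Initial rate is the initial slope, ΔA×10^4 per nmol P-450 per min. Extent is the plateau absorbance. Lag is the time from NADPH addition to first 457-nm chromophore. Triplicate or single runs.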

[2] = Extent rates of formation of metabolic intermediate Cytochrome P-450 at compound concentration of 30 uM; assay type: ADME; procedure, shortened: as §1
[3] = Initial rates of formation of metabolic intermediate Cytochrome P-450 at compound concentration of 15-180 uM; assay type: ADME
Procedure, shortened: (§2)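 Rabbit liver microsomes at 2 mg protein/mL with 0.1 mM EDTA, 37 °C, NADPH-dependent. Substrate tested at several concentrations. ΔA457–500 nm followed against time. Rate is the initial slope per nmol P-450 per min; extent is the plateau absorbance. Runs disturbed by a transient 450-nm species were discarded.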

Cytochrome P450 2C19 [4] = target: T1, Cytochrome P450 2C19 (Homo sapiens, UniProt P33261); assay: Apparent binding affinity of compound (15.0-45.0 uM) in Cytochrome P450 binding; assay type: ADME, Oryctolagus cuniculus; details: read-out: Ks
T1 sequence (P33261 whole entry): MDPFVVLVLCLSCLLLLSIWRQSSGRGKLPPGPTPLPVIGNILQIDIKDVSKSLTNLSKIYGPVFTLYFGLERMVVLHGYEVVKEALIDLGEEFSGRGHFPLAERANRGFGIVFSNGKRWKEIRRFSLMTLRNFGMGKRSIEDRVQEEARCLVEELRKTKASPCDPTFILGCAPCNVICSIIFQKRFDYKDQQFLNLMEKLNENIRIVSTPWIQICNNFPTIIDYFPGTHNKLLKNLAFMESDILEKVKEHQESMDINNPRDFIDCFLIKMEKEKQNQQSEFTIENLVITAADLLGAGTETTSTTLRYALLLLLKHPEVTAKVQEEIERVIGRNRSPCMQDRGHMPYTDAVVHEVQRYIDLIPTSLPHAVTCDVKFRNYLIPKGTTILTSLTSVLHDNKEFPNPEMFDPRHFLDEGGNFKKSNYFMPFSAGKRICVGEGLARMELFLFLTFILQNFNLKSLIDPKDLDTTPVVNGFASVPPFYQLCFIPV

[5] = Lag time between the addition of compound (30 uM) and the first appearance of chromophore; assay type: ADME; procedure, shortened: as §1
[6] = Extent rates of formation of metabolic intermediate Cytochrome P-450 at compound concentration of 15-180 uM; assay type: ADME; procedure, shortened: as §2
[7] = Initial rates of formation of metabolic intermediate Cytochrome P-450 at compound concentration of 7.5-180 uM; assay type: ADME; procedure, shortened: as §2
[8] = Extent rates of formation of metabolic intermediate Cytochrome P-450 at compound concentration of 7.5-180 uM; assay type: ADME; procedure, shortened: as §2
Cytochrome P450 2C19 [9] = target: T1, Cytochrome P450 2C19; assay: Apparent binding affinity of compound (10.8-60.0 uM) in Cytochrome P450 binding; assay type: ADME, Oryctolagus cuniculus; details: read-out: Ks

Compound	Rate [1]	Rate [2]	Rate [3]	Kd (Cytochrome P450 2C19 [4]) [µM]	Lag time [5] [s]	Rate [6]	Rate [7]	Rate [8]	Kd (Cytochrome P450 2C19 [9]) [µM]
COc1cc(C[C@H](C)NO)c(OC)cc1C	211	161	66	68	0	34			
COc1cc(C[C@@H](C)NO)c(OC)cc1C	182	124			0		30	23	22
